Measurements published in ChEMBL document CHEMBL1157608, “The discovery of 4-{1-[({2,5-dimethyl-4-[4-(trifluoromethyl)benzyl]-3-thienyl}carbonyl)amino]cyclopropyl}benzoic acid (MK-2894), a potent and selective prostaglandin E2 subtype 4 receptor antagonist” (J Med Chem, 2010).

How the values were obtained:
Prostacyclin receptor = Prostacyclin receptor (Homo sapiens, UniProt P43119); test: Displacement of [3H]iloprost from human IP receptor expressed in HEK293-EBNA cells by scintillation counting; format: cell-based
How it was run: (§1)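 Radioligand binding on membranes from HEK 293(EBNA) clonal lines overexpressing each prostanoid receptor, using the respective 3H-prostaglandin or thromboxane ligand; EP4 binding also run with 10% human serum; Ki as means of at least three experiments (rEP2, rEP3 n = 1).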

Thromboxane A2 receptor = molecular target: T1, Thromboxane A2 receptor (Homo sapiens, UniProt P21731); test: Displacement of [3H]SQ29548 from human TP receptor expressed in HEK293-EBNA cells by scintillation counting; format: cell-based; how it was run: as §1
T1 sequence (P21731 whole entry): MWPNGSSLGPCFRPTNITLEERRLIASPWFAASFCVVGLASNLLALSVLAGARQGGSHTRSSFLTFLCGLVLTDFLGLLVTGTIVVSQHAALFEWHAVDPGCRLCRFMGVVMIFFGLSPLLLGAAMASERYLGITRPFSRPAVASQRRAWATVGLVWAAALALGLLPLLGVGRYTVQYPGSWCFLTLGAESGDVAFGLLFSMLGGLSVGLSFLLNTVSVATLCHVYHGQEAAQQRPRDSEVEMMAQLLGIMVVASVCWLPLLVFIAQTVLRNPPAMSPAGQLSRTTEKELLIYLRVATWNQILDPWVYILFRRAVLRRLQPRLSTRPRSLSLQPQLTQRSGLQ

[1] = molecular target: T2, Prostaglandin E2 receptor EP3 subtype (Homo sapiens, UniProt P43115); test: Displacement of [3H]PGE2 from human EP3 receptor expressed in HEK293-EBNA cells by scintillation counting; format: cell-based; how it was run: as §1
T2 sequence (P43115 whole entry): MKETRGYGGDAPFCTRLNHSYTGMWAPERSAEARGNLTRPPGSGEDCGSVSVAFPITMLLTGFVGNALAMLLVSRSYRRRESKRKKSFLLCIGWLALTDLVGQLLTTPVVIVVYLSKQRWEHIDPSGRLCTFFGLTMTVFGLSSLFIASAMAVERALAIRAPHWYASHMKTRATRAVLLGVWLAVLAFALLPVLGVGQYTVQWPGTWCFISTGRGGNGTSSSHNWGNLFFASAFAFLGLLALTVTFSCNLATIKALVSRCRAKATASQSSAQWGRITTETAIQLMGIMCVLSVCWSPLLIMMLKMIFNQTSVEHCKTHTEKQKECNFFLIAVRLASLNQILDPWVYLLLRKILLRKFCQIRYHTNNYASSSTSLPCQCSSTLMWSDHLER

[2] = molecular target: Prostaglandin E2 receptor EP2 subtype (Homo sapiens, UniProt P43116); test: Displacement of [3H]PGE2 from human EP2 receptor expressed in HEK293-EBNA cells by scintillation counting; format: cell-based; how it was run: as §1
[3] = molecular target: T3, Prostaglandin E2 receptor EP4 subtype (Homo sapiens, UniProt P35408); test: Displacement of [3H]PGE2 from human EP4 receptor expressed in HEK293-EBNA cells by scintillation counting; format: cell-based; how it was run: as §1
[4] = molecular target: T4, Prostaglandin E2 receptor EP1 subtype (Homo sapiens, UniProt P34995); test: Displacement of [3H]PGE2 from human EP1 receptor expressed in HEK293-EBNA cells by scintillation counting; format: cell-based; how it was run: as §1
T4 sequence (P34995 whole entry): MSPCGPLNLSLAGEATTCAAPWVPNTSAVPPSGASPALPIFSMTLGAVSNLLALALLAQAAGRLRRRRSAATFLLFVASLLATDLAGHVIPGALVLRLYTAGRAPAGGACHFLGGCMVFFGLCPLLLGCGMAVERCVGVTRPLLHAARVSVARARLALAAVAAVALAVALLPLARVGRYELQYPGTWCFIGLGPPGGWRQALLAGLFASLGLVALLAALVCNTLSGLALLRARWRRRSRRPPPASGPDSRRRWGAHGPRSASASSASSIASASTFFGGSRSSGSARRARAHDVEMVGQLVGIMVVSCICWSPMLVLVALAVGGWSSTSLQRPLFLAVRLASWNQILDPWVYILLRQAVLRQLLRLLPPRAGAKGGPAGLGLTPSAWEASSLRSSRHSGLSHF

[5] = molecular target: T5, Prostaglandin D2 receptor 2 (Homo sapiens, UniProt Q9Y5Y4); test: Displacement of [3H]PGD2 from human DP2 receptor expressed in HEK293-EBNA cells by scintillation counting; format: cell-based; how it was run: as §1
T5 sequence (Q9Y5Y4 whole entry): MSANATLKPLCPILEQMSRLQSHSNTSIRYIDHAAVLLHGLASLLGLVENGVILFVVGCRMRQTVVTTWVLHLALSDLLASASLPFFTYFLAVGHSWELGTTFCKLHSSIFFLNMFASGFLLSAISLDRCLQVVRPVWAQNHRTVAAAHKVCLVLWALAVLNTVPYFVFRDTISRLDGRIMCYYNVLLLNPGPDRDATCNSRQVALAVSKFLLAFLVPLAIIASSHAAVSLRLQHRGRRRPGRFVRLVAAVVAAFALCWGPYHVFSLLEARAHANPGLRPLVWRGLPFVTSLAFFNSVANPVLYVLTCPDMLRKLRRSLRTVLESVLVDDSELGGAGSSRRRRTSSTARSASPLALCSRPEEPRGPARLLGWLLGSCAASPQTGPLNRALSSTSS

[6] = molecular target: T3, Prostaglandin E2 receptor EP4 subtype; test: Antagonist activity at human EP4 receptor expressed in HEK293 cells assessed as inhibition of PGE2-induced cAMP accumulation by scintillation proximity assay; format: functional, cell-based
How it was run: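 HEK 293 cells; inhibition of PGE2-induced cAMP accumulation measured, with and without 10% human serum; means of at least three experiments.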

[7] = molecular target: Prostaglandin F2-alpha receptor (Homo sapiens, UniProt P43088); test: Displacement of [3H]PGF2alpha from human FP receptor expressed in HEK293-EBNA cells by scintillation counting; format: cell-based; how it was run: as §1
[8] = molecular target: T6, Prostaglandin D2 receptor (Homo sapiens, UniProt Q13258); test: Displacement of [3H]PGD2 from human DP1 receptor expressed in HEK293-EBNA cells by scintillation counting; format: cell-based; how it was run: as §1
T6 sequence (Q13258 whole entry): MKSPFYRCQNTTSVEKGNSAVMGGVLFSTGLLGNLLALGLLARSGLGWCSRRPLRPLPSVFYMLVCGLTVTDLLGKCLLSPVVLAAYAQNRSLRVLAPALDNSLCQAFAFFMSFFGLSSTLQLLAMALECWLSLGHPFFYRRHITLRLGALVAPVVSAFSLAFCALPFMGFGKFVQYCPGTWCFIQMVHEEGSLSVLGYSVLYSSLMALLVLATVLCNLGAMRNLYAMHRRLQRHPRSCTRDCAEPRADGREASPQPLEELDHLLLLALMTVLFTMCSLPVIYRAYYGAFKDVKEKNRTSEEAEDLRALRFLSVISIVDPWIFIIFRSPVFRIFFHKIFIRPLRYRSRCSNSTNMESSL

Rattus norvegicus [9] = species on record: Rattus norvegicus; test: Analgesic activity against complete Freund's adjuvant-induced Sprague-Dawley rat inflammatory pain assessed as inhibition of chronic paw swelling; format: functional
How it was run: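 Adjuvant-induced arthritis in rats: CFA injected into primary paw on day 0; oral dosing in 0.5% methocel once daily for 9 days starting day 9; secondary paw swelling measured; plasma levels taken 24 h after final dose; n = 7/group; 1-way ANOVA/Dunnett's vs vehicle.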

Rattus norvegicus [10] = test: Analgesic activity in po dosed Sprague-Dawley rat assessed as inhibition of carrageenan-induced mechanical hyperalgesia relative to control; format: functional
How it was run: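 SD rats given subplantar carrageenan; compound dosed orally as a single dose; mechanical hyperalgesia read at 3 h post carrageenan, 1 h post dose; inhibition expressed vs vehicle control; n = 10-20/group; 1-way ANOVA/Dunnett's.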

Chain of Prostaglandin E2 receptor EP2 subtype (P43116 whole entry): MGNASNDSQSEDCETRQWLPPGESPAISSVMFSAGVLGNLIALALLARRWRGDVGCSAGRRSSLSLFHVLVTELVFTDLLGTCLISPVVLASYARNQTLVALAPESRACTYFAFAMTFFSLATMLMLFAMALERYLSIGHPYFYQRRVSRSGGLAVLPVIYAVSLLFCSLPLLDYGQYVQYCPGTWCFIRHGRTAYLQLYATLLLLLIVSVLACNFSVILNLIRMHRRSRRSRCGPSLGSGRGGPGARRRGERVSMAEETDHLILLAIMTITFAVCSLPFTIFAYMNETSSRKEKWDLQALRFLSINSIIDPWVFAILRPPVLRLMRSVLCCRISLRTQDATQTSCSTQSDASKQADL
Chain of Prostacyclin receptor (P43119 whole entry): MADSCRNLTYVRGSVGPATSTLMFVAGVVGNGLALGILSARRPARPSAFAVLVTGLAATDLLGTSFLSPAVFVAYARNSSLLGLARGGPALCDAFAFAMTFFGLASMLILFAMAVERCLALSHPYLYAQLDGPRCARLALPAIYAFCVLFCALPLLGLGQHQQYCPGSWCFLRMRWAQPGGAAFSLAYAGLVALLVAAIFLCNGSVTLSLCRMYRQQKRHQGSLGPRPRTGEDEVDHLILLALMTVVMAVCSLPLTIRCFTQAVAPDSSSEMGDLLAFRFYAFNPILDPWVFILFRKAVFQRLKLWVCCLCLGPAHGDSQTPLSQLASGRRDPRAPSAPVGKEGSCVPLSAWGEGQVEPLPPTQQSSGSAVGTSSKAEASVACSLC
Chain of Prostaglandin F2-alpha receptor (P43088 whole entry): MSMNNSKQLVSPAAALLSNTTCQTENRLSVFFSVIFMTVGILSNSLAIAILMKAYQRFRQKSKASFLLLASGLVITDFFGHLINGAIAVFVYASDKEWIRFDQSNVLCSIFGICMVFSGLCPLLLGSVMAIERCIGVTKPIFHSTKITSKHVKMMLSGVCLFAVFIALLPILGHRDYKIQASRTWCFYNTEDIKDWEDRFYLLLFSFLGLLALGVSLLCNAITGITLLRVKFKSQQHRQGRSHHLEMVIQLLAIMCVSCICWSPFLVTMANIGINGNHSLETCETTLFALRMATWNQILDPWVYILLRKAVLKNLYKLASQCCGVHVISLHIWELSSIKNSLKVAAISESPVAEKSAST
T3 sequence (P35408 whole entry): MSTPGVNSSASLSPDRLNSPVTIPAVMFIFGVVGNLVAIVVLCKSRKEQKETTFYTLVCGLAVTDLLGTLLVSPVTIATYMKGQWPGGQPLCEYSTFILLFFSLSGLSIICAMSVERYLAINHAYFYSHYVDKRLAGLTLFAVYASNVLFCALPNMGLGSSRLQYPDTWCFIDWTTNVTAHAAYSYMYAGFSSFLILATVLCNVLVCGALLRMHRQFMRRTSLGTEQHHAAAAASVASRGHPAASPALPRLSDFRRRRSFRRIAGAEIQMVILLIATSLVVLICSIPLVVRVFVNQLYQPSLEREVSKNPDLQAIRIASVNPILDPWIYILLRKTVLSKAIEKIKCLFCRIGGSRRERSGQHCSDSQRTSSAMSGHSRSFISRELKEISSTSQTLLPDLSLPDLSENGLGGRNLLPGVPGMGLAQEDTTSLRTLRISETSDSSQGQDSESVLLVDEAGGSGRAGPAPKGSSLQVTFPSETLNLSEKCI

Structure (SMILES) | Ki (Prostacyclin receptor) [nM] | Ki (Thromboxane A2 receptor) [nM] | Ki [1] [nM] | Ki [2] [nM] | Ki [3] [nM] | Ki [4] [nM] | Ki [5] [nM] | IC50 [6] [nM] | Ki [7] [nM] | Ki [8] [nM] | ED50 (Rattus norvegicus [9]) | inhibition (INH) (Rattus norvegicus [10]) [%]
C[C@@H](NC(=O)c1c(Cl)sc(Cl)c1Cc1cccc(Cl)c1)c1ccc(C(=O)O)cc1 | > 224 | > 224 | > 224 | 384 | 0.87 | > 224 | > 224 | 1.8 | > 224 | > 224 | – | –
Cc1sc(C)c(C(=O)N[C@@H](C)c2ccc(C(=O)O)cc2)c1Cc1cccc(C(F)(F)F)c1 | > 3460 | > 3460 | > 3460 | 800 | 2.5 | > 3460 | > 3460 | 4.7 | > 3460 | > 3460 | – | –
C[C@H](NC(=O)c1cscc1Cc1cccc(Cl)c1)c1ccc(C(=O)O)cc1 | > 7280 | > 7280 | > 7280 | 16 | 6.4 | > 7280 | > 7280 | 12 | > 7280 | > 7280 | – | –
Cc1sc(C)c(C(=O)N[C@@H](C)c2ccc(C(=O)O)cc2)c1Cc1ccc(Cl)cc1 | > 2120 | > 2120 | > 2120 | 202 | 2.9 | > 2120 | > 2120 | 5.4 | > 2120 | > 2120 | – | –
CS(=O)(=O)c1ccc(C2=C(c3ccccc3)C(=O)OC2)cc1 [ROFECOXIB] | – | – | – | – | – | – | – | – | – | – | 0.7 mg/kg | –
Cc1sc(C)c(C(=O)N[C@@H](C)c2ccc(C(=O)O)cc2)c1Cc1ccc(C(F)(F)F)cc1 | > 5470 | > 5470 | > 5470 | 1190 | – | > 5470 | > 5470 | 4.5 | > 5470 | > 5470 | – | –
CS(=O)(=O)c1ccc(C2=C(c3ccc(F)c(F)c3)C(=O)OC2)cc1 | – | – | – | – | – | – | – | – | – | – | 0.5 mg/kg | 70
C[C@H](NC(=O)c1c(Cl)sc(Cl)c1Cc1cccc(Cl)c1)c1ccc(C(=O)O)cc1 | > 456 | > 456 | > 456 | 746 | – | > 456 | > 456 | 3.6 | > 456 | > 456 | – | –
O=C(O)c1ccc(CNC(=O)c2c(Cl)sc(Cl)c2Cc2cccc(Cl)c2)cc1 | > 628 | > 628 | > 628 | 43 | 0.72 | > 628 | > 628 | 1.6 | > 628 | > 628 | – | –
Cc1sc(C)c(C(=O)NC2(c3ccc(-c4nn[nH]n4)cc3)CC2)c1Cc1ccc(C(F)(F)F)cc1 | > 501 | > 501 | > 501 | > 29000 | 0.63 | > 501 | > 501 | 2.3 | > 501 | > 501 | – | –
COc1cccc(OC)c1C1(C(=O)NS(=O)(=O)Cc2ccc(N3Cc4c(c(OCC(F)(F)F)c5cccnc5c4OCC(F)(F)F)C3=O)c(C)c2)CC1 | – | – | – | – | – | – | – | – | – | – | 0.003 mg/kg/day | –
Cc1sc(C)c(C(=O)N[C@@H](C)c2ccc(C(=O)O)cc2)c1Cc1cccc(Cl)c1 | > 2230 | > 2230 | > 2230 | 467 | – | > 2230 | > 2230 | 8.6 | > 2230 | > 2230 | – | –
Cc1sc(C)c(C(=O)NC2(c3ccc(C(=O)O)cc3)CC2)c1Cc1cccc(C(F)(F)F)c1 | > 4990 | > 4990 | > 4990 | > 29100 | 0.75 | > 4990 | > 4990 | – | > 4990 | > 4990 | – | –
